Source: PubChem (Sanford-Burnham Center for Chemical Genomics)
Most compounds without a hit are left out; they make up all but 3% or so of the library.
SENP8 block-1 – SENP8 protease inhibitors, primary screen, biochemical, luminescence; Sentrin-specific protease 8 (Homo sapiens), Q96LD8; purified SENP8, Z-RLRGG-aminoluciferin cleavage; inhibition, % at 10 µM; 330,000 compounds, 1.2% hits; AID 2540, 2010; in the data active = inhibition above about 50%
SENP6 inh – SENP6 protease inhibitors, primary screen, biochemical, luminescence, uHTS. inhibition, % at 10 µM. Recombinant SENP6 catalytic domain, aminoluciferin luminescence. 330,000 compounds, 1.8% hits. AID 2599, 2010. Sentrin-specific protease 6 (Homo sapiens), Q9GZR1;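 active = inhibition above about 50% at the single tested dose, limit read from the data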
SENP8 block-2 – human SENP8 protease inhibitors, primary screen, biochemical, fluorescence, Nedd8 protein substrate, uHTS; recombinant SENP8; 360,000 compounds, 0.64% hits; inhibition, % at 20 µM; Sentrin-specific protease 8 (Homo sapiens), Q96LD8; in the data active = inhibition mostly above about 40%, no sharp cut-off; inactive = mostly below about 27%
Apaf-1 inh – inhibitors of human Apaf-1 apoptosome, primary screen, biochemical, DEVD-Rh110 fluorescence, uHTS. Apoptotic protease-activating factor 1 (Homo sapiens), O14727. reconstituted apoptosome caspase-3 activity. inhibition, % at 20 µM. 330,000 compounds, 0.71% hits. AID 489030, 2010; active = inhibition of at least 40% at 20 µM
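Material: biochemical Apaf-1 apoptosome reconstitution. Medium: Hepes buffer, pH 7.5. Also added: cytochrome c activation, bis-DEVD rhodamine 110 substrate. Timing: 30 min compound preincubation, 50 min activation, room temperature. Measured by: rhodamine 110 fluorescence at Ex 480/Em 540 nm.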
SENP7 inh – SENP7 protease inhibitors, primary screen, biochemical, luminescence, uHTS | Sentrin-specific protease 7 (Homo sapiens), Q9BQF6 | inhibition, % at 5 µM | recombinant SENP7, Z-RLRGG-aminoluciferin luminescence, 40 min | 330,000 compounds, 1.5% hits;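 active = inhibition above about 50% at the single test dose, limit read from the data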
Target sequence (Q9BQF6 706-1050 limits assumed): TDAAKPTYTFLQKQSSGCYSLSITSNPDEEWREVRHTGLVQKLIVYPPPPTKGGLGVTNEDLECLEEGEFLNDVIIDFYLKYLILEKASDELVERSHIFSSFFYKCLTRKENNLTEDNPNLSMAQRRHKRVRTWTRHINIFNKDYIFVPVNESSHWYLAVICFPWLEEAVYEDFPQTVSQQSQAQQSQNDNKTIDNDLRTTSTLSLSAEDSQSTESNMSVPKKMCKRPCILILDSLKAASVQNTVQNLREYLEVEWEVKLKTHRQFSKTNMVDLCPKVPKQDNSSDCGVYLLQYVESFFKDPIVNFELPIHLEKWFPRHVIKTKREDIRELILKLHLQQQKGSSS
UBC13 polyUb – UBC13 polyubiquitin chain formation inhibitors, primary screen, biochemical, TR-FRET, uHTS | Ubiquitin-conjugating enzyme E2 N (Homo sapiens), P61088 | inhibition, % at 20 µM | 330,000 compounds, 0.47% hits; in the data active = inhibition above about 45%, passing the limit was not always enough
SENP8 inh conf – human SENP8 protease inhibitors, confirmation, biochemical, Nedd8 protein substrate, single concentration | purified SENP8, Nedd8-AMC/pro-Nedd8 cleavage fluorescence, 30 min | AID 624319, 2012 | 1,400 compounds, 15% hits | inhibition, % at 25 µM | shares compounds with SENP8 block-2; in the data active = inhibition mostly above about 39%, no sharp cut-off; inactive = mostly below about 34%
A number is an active result; - = inactive; . = no result shown.

SMILES | SENP8 block-1 | SENP6 inh | SENP8 block-2 | Apaf-1 inh | SENP7 inh | UBC13 polyUb | SENP8 inh conf
COc1cccc(N=Nc2c(O)[nH]c(=S)[nH]c2=O)c1 | - | - | 50.7 | - | - | - | -
COC1CCC(OC2CC(C3(C)CCC4(CC(O)C(C)C(C(C)/C=C(\C)C(=O)C(C)CC(C)C(=O)O)O4)O3)OC3(OC(C4OC(O)(CO)C(C)CC4C)CC3C)C2C)OC1C (stereo not given) | . | . | - | . | . | . | .
O=C(NC1(C(F)(F)F)Oc2ccc(Cl)cc2O1)N1CCC2(CC1)OCCO2 (stereo not given) | - | - | 40.3 | - | - | - | -
CNC(=O)Oc1cc2c(cc1C(C)(C)C)CCC2 | . | . | - | . | . | . | .
CCN1CCN(c2cc(N3CCCC3)c(F)cc2[N+](=O)[O-])CC1 | - | - | - | - | - | - | .
Cc1ccccc1O | - | - | - | - | - | - | .
CC(C)CCC1(CCO)C(=O)NC(=S)NC1=O | . | . | - | . | . | . | .
O=C(NC1(C(F)(F)F)Oc2ccccc2O1)N1CCC2(CC1)OCCO2 | - | - | - | - | - | - | .
C=CCc1cc(OC)c2c(c1)OCO2 | - | - | - | - | - | - | .
CC(C)(C)n1cc(C(=O)c2ccccc2)cc1-c1ccccc1 | - | - | - | - | - | - | .
O=C1NC(=O)C(Nc2ccccc2)C(=O)N1 | . | . | 63.9 | . | . | . | 46.1
COc1cc2occc2c2oc(=O)ccc12 | - | - | - | - | - | - | .
O=c1ccc2c(O)c3ccoc3cc2o1 | - | - | 48.4 | - | - | - | -
Oc1cccc2nc3ccccc3nc12 | - | - | 22.0 | - | - | - | -
COC1C(OC(=O)c2ccc(C)[nH]2)C(O)C(Oc2ccc3c(O)c(NC(=O)c4ccc(O)c(CC=C(C)C)c4)c(=O)oc3c2Cl)OC1(C)C (stereo not given) | - | - | 40.5 | - | - | - | -
COc1cccc2c1cc([N+](=O)[O-])c1c(C(=O)O)cc3c(c12)OCO3 | . | . | 42.4 | . | . | . | -
C/C=C1/CN2[C@@H]3C4CO[C@@H]3c3c([nH]c5cc(OC)ccc35)[C@@H]2CC14 (stereo not given in full) | - | - | 40.0 | - | - | - | -
CN1C(=O)NC(=O)C(C)(C2=CCCCC2)C1=O (stereo not given) | - | - | - | - | - | - | .
O=[N+]([O-])c1cc(F)c(N2CCCCC2)cc1Br | - | - | 40.3 | - | - | - | -
O=c1[nH]c(O)c(N=Nc2ccc3c(c2)OCCO3)c(=O)[nH]1 | - | - | - | - | - | - | .
CCC/C=C(\CCC)C(NP(=O)(c1ccccc1)c1ccccc1)c1ccccc1 (stereo not given) | - | - | . | - | - | - | .
O=[N+]([O-])c1cc(F)c(N2CCCC2)cc1Br | - | - | - | - | - | - | .
O=c1[nH]c(=S)[nH]c(O)c1N=Nc1cc2c(cc1[N+](=O)[O-])OCO2 | - | - | 41.9 | - | - | - | -
Clc1cc(Cl)c(-c2cc(Cl)c(Cl)cc2Cl)cc1Cl | - | - | - | - | - | - | .
O=c1[nH]c(=S)[nH]c(O)c1N=Nc1cc(S(=O)(=O)Nc2ccc(Cl)cc2)ccc1Cl | - | - | 41.2 | - | - | - | -
CN1CCN(c2cc(N3CCCC3)c([N+](=O)[O-])cc2F)CC1 | - | - | 44.9 | - | - | - | -
CCCNC(=O)N1[C@H]2CC[C@@H]1C(C(=O)OC)=C(c1ccc(-c3ccccc3)c(F)c1)C2 | - | - | - | - | - | - | .
